One data set relates to CCRF-CEM. The data set can be described thus: Cytotoxicity against human CCRF-CEM cells after 72 hrs by MTT assay. It is filed as functional. The method in brief: (§1)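 CCRF-CEM, HT-29, PC-3 and HTB-54 cells grown in RPMI 1640 with 10% foetal calf serum, 2 mM L-glutamine, penicillin/streptomycin, 10 mM HEPES (pH 7.4). Five concentrations, 0.01–100 μM, 72 h at 37 °C, 5% CO2; MTT read-out. GI50, TGI and LC50 versus untreated controls; at least 3 independent experiments in quadruplicate.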
On the technique in general: Tetrazolium assays rely on reduction of a dye to a coloured formazan, in cell work by metabolically active cells.

Data set [1] in a line: Cytotoxicity against human PC3 cells after 72 hrs by MTT assay. The class given is functional. To be noted: PC-3, 72 h. The method in brief: as §1
The next data set deals with HT-29. The data set can be described thus: Cytotoxicity against human HT-29 cells after 72 hrs by MTT assay. The class given is functional. The following applies: HT-29, 72 h. A digest of the protocol:
as §1

Data set [2] can be described thus: Antioxidant activity assessed as ABTS radical scavenging activity at 0.1 mg/ml after 6 mins. To be noted: 0.1 h. It is filed as physicochemical. The method in brief: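 Diluted with 50% ethanol to A741 0.700 ± 0.02. A741 decrease read after 6 min against a 50% ethanol blank. % scavenged relative to a vehicle-plus-radical control. Quadruplicate.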
A short description of data set [3]: Cytotoxicity against human HTB-54 cells after 72 hrs by MTT assay. It is filed as functional. The following applies: HTB-54, 72 h; for CC50: read-out: LC50 (the source's name). A digest of the protocol:
as §1

A short description of data set [4]: Antioxidant activity assessed as ABTS radical scavenging activity by measuring Trolox equivalent antioxidant capacity after 6 mins. The class given is physicochemical. To be noted: 0.1 h. A digest of the protocol: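 ABTS dissolved in deionized water at 1 mg/mL, oxidised to radical cation with potassium persulfate (2.45 mM final), kept overnight at room temperature in dark, then diluted with 50% ethanol to A741 = 0.700 ± 0.02. Compound (1 mg/mL ethanol stock) added 1:10 (0.1 mg/mL); A741 decrease read after 6 min against 50% ethanol blank. Trolox positive control; quadruplicate; TEAC from calibration curve.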

A short description of data set [5]: Cytotoxicity against human 184B5 cells after 72 hrs by MTT assay. It is filed as cell-based. The following applies: for GI50 at 72 h: 184B5 cells; for LC50 / TGI: 184b5, 72 h. The method in brief:
(§2)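 Non-malignant lines: 184B5 (normal breast) in Hams F-12/DMEM (50:50) with published supplements; BEAS-2B (bronchial epithelium) in Hams F-12/DMEM (50:50) with 10% foetal calf serum, 2 mM L-glutamine, penicillin/streptomycin. Compounds at five concentrations, 0.01–100 μM, 72 h, 37 °C, 5% CO2; MTT read-out. GI50, TGI, LC50 relative to untreated controls; ≥3 independent experiments in quadruplicate.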

In the next data set the test system is MCF7. The data set can be described thus: Cytotoxicity against human MCF7 cells after 72 hrs by MTT assay. The following applies: MCF7, 72 h; for CC50: read-out: LC50 (the source's name). It is filed as functional. The method in brief: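 MCF-7 cells grown in EMEM with 10% foetal calf serum, 2 mM L-glutamine, 100 units/mL penicillin, 100 µg/mL streptomycin. Exposed to five concentrations between 0.01 and 100 μM for 72 h, 37 °C, humidified 5% CO2; MTT read-out. GI50, TGI, LC50 relative to untreated controls; ≥3 independent experiments in quadruplicate.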

Data set [6] is described as follows: Cytotoxicity against human BEAS2B cells after 72 hrs by MTT assay. The class given is cell-based, BEAS-2B. The following applies: for GI50 at 72 h: BEAS2B cells; for LC50 / TGI: beas-2b, 72 h. A digest of the protocol: as §2
Data set [7] in a line: Antioxidant activity assessed as DPPH radical scavenging activity at 0.5 mg/ml after 180 mins. The class given is physicochemical. To be noted: 3 h. The method in brief: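 Compounds in absolute ethanol, serially diluted from 1 mg/mL, mixed 1:1 with […] in ethanol. Final range 0.016–0.5 mg/mL, 6 concentrations. Incubated at 37 °C in the dark, with decolourisation followed at 517 nm at several time intervals. % scavenged = (A vehicle control − A sample)/A control × 100. Quadruplicate; mean ± SD.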
Background: The DPPH test is a chemical assay of radical scavenging.

Where only a bound is given, the exact number is not on record here.

By GI50 is commonly meant the concentration at which growth is held to half of that of the control. For orientation: LC50 means the concentration lethal to half of the exposed cells or organisms. A high value points to lower toxicity. As a reminder, the TGI is the concentration giving total growth inhibition. Lower therefore signals more potent growth arrest. In the case of `N#C[Se]c1ccc(NC(=O)Oc2ccc(Cl)cc2)cc1`, the GI50 with CCRF-CEM was found to be 18.3 µM; in data set [1], 6.4 µM; in the data set on HT-29, 11.8 µM; in data set [3], 13.8 µM; with MCF7, 6 µM. Further, the LC50 worked out at 71.8 µM in the data set on CCRF-CEM, 68.7 µM in the data set on HT-29, 59.8 µM in data set [5] and 68.7 µM in data set [6]. Also, the TGI was 45.1 µM in the data set on CCRF-CEM; 18.7 µM in data set [1]; 40.3 µM with HT-29; 41.4 µM in data set [3]; 19.9 µM in [5]; 26.3 µM in the data set on MCF7. The compound also returned a TGI in data set [6] of 38 µM. This compound displayed an LC50 (concentration causing 50% net cell kill) in [1] of 57.9 µM. Besides, the “inhibition (INH)” value in [2] is reported as > 25%. For the same compound, the results for the CC50 (in [3]; in the data set with MCF7) were 69 µM and 63.6 µM, respectively. The Activity in [4] stood at 37.6 µg/µL. The GI50 at 72 h worked out at 5.6 µM in data set [5] and 9.3 µM in data set [6].
As to `N#C[Se]c1ccc(NC(=O)OCC2c3ccccc3-c3ccccc32)cc1`, the GI50 was found to be 7.5 µM in the data set with CCRF-CEM; 2 µM in data set [1]; 15.5 µM with HT-29; 23.8 µM in data set [3]; 7.6 µM in the data set with MCF7. Further, the LC50 was found to be 66.7 µM in the data set on CCRF-CEM, 70.2 µM in the data set with HT-29, 62.5 µM in data set [5] and 68.2 µM in data set [6]. The TGI in the data set on CCRF-CEM came to 34.2 µM; in data set [1], 34.3 µM; with HT-29, 42.8 µM; in [3], 48.4 µM; in [5], 25.8 µM; in the data set with MCF7, 34.6 µM. The TGI in data set [6] was 38.4 µM. Further, in [1], the LC50 (concentration causing 50% net cell kill) turned out to be 70 µM. For the same compound, in data set [7], the “inhibition (INH)” value is recorded as > 25%. Moreover, the values for the CC50 (in data set [3]; in the data set on MCF7) were 73 µM and 67 µM, respectively. The Activity in data set [4] turned out to be 7.02 µg/µL. Besides, the values for the GI50 at 72 h in data set [5] and in [6] were 5.5 µM and 7.9 µM, respectively.
For the compound `N#C[Se]c1ccc(NC(=O)OCc2ccccc2)cc1`, the GI50 with CCRF-CEM is 23.2 µM; in [1], 3.7 µM; with HT-29, 13.3 µM; in [3] it was 27.6 µM; with MCF7, 8.7 µM. Besides, the LC50 in the data set on CCRF-CEM amounted to 73.7 µM; in the data set with HT-29, 69.1 µM; in [5], 60.7 µM; in data set [6], 66.6 µM. Further, the TGI is 48.4 µM in the data set on CCRF-CEM; 27.8 µM in data set [1]; 41.2 µM in the data set on HT-29; 50.8 µM in [3]; 21.9 µM in [5]; 38.8 µM in the data set with MCF7. This compound also came in with a TGI in data set [6] of 34.4 µM. For the same compound, the LC50 (concentration causing 50% net cell kill) in data set [1] was found to be 62.5 µM. In addition, the “inhibition (INH)” value in data set [7] was determined as 3.7%. Moreover, the CC50 came to 74 µM in data set [3] and 68.9 µM in the data set with MCF7. For the same compound, the Activity in data set [4] is 6.74 µg/µL. Also, the GI50 at 72 h in data set [5] amounted to 5 µM; in data set [6] it was 0.1 µM.
As to `CC(C)COC(=O)Nc1ccc([Se]C#N)cc1`, the GI50 in the data set on CCRF-CEM was 9.3 µM; in [1], 21.6 µM; in the data set with HT-29 it was 8.1 µM; in data set [3] it was 27.1 µM; in the data set with MCF7, 18.1 µM. For the same compound, the LC50 in the data set with CCRF-CEM was 68.7 µM; in the data set with HT-29, 63.7 µM; in [5], 60.9 µM; in [6], 72.1 µM. Besides, the TGI in the data set on CCRF-CEM was found to be 38.3 µM; in data set [1], 47.3 µM; with HT-29 it was 31.3 µM; in data set [3], 51.2 µM; in [5], 21.6 µM; in the data set with MCF7, 45.5 µM. This compound returned a TGI in data set [6] of 49.5 µM. Further, the LC50 (concentration causing 50% net cell kill) in [1] is 73 µM. For the same compound, in data set [7], the “inhibition (INH)” value is on record as 27.1%. Moreover, the CC50 in data set [3] was 75.4 µM; with MCF7 it was 73 µM. Besides, in data set [4], the Activity was determined as 5.09 µg/µL. Moreover, the GI50 at 72 h worked out at 5.8 µM in data set [5] and 26.9 µM in data set [6].

(Values after ChEMBL document CHEMBL3399918, “In vitro radical scavenging and cytotoxic activities of novel hybrid selenocarbamates” (Bioorg Med Chem, 2015).)
